# According to ChEMBL document CHEMBL1777807, “3-Substituted 3-(4-aryloxyaryl)-propanoic acids as GPR40 agonists” (Bioorg Med Chem Lett, 2011):
# Assays:
# [1] = target: T1, Free fatty acid receptor 1 (Homo sapiens, UniProt O14842); assay: Agonist activity at human GPR40 expressed in CHO cells assessed as intracellular calcium mobilization by FLIPR assay; format: functional, cell-based
# Procedure, shortened: (§1)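 Intracellular calcium flux read on a fluorometric imaging plate reader, giving EC50 (nM). Each reported value is the mean of at least 3 experiments, with standard deviations below 75% of the average.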
# [2] = target: Free fatty acid receptor 1 (Mus musculus, UniProt Q76JU9); assay: Agonist activity at mouse GPR40 expressed in CHO cells assessed as intracellular calcium mobilization by FLIPR assay; format: functional, cell-based; procedure, shortened: as §1
# [3] = target: T1, Free fatty acid receptor 1; assay: Inhibition of human GPR40 expressed in CHO cells by SPA based binding assay; format: cell-based
# Procedure, shortened: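 Scintillation proximity binding assay using receptor isolated from CHO cells overexpressing human GPR40, giving IC50 (nM). Each value is the mean of at least 3 experiments, with standard deviations below 75% of the average.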
# [4] = target: T1, Free fatty acid receptor 1; assay: Agonist activity at human GPR40 expressed in HEK293 cells assessed as [3H]IP3 production in presence of 10% human serum; format: functional, cell-based
# Procedure, shortened: (§2)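 IP3 production was measured in human cells as EC50 (nM). One condition included 10% human serum and the other 0.4% serum albumin, to reflect plasma protein binding.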
# [5] = target: T1, Free fatty acid receptor 1; assay: Agonist activity at human GPR40 expressed in HEK293 cells assessed as [3H]IP3 production in presence of 0.4% serum albumin; format: functional, cell-based; procedure, shortened: as §2
# Cytochrome P450 2C9 = Cytochrome P450 2C9 (Homo sapiens, UniProt P11712); assay: Inhibition of CYP2C9; format: ADME
# Cytochrome P450 2D6 = Cytochrome P450 2D6 (Homo sapiens, UniProt P10635); assay: Inhibition of CYP2D6; format: ADME
# Cytochrome P450 3A4 = Cytochrome P450 3A4 (Homo sapiens, UniProt P08684); assay: Inhibition of CYP3A4; format: ADME
# [6] = target: Voltage-gated inwardly rectifying potassium channel KCNH2 (Homo sapiens, UniProt Q12809); assay: Inhibition of human ERG
# [7] = target: Voltage-dependent L-type calcium channel subunit alpha-1C (Homo sapiens, UniProt Q13936); assay: Inhibition of Cav1.2 calcium channel
# [8] = Plasma clearance in mouse; format: ADME, organism-based
# [9] = Volume of distribution in mouse; format: ADME, organism-based; conditions: in vivo
# [10] = Half life in mouse; format: ADME, organism-based; conditions: in vivo
# [11] = Oral bioavailability in mouse; format: ADME, organism-based; conditions: in vivo
# [12] = Cmax in mouse; format: ADME, organism-based; conditions: in vivo
# [13] = Tmax in mouse; format: ADME, organism-based; conditions: in vivo
# Mus musculus = assay: Inhibition of glucose AUC in dextrose-treated lean mouse blood at 10 mg/kg, po treated 1 hr prior to dextrose challenge by intraperitoneal glucose tolerance test; format: functional
# Sequence of Cytochrome P450 3A4 (P08684 whole entry): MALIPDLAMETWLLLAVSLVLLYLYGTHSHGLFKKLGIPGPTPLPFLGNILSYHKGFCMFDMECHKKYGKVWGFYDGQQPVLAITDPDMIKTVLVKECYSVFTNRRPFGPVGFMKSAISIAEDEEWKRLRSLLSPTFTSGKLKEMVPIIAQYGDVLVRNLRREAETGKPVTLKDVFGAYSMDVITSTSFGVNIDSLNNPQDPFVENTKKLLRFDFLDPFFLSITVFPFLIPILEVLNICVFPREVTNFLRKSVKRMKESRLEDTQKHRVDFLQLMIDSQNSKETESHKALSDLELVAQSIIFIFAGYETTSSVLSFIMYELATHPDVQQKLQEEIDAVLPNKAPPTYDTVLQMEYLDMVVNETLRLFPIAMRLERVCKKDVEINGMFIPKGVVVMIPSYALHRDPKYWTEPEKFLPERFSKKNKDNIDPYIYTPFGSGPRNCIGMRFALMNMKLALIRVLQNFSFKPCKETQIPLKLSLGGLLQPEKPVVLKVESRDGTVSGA
# T1 sequence (O14842 whole entry): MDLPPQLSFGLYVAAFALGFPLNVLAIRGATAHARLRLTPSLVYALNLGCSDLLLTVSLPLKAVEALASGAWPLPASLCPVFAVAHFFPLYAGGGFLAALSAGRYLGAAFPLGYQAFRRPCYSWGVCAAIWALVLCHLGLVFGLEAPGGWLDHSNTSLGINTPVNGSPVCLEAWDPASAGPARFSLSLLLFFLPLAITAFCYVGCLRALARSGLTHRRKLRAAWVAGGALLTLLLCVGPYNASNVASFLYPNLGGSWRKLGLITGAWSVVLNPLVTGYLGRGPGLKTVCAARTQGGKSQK
# Sequence of Voltage-dependent L-type calcium channel subunit alpha-1C (Q13936 whole entry): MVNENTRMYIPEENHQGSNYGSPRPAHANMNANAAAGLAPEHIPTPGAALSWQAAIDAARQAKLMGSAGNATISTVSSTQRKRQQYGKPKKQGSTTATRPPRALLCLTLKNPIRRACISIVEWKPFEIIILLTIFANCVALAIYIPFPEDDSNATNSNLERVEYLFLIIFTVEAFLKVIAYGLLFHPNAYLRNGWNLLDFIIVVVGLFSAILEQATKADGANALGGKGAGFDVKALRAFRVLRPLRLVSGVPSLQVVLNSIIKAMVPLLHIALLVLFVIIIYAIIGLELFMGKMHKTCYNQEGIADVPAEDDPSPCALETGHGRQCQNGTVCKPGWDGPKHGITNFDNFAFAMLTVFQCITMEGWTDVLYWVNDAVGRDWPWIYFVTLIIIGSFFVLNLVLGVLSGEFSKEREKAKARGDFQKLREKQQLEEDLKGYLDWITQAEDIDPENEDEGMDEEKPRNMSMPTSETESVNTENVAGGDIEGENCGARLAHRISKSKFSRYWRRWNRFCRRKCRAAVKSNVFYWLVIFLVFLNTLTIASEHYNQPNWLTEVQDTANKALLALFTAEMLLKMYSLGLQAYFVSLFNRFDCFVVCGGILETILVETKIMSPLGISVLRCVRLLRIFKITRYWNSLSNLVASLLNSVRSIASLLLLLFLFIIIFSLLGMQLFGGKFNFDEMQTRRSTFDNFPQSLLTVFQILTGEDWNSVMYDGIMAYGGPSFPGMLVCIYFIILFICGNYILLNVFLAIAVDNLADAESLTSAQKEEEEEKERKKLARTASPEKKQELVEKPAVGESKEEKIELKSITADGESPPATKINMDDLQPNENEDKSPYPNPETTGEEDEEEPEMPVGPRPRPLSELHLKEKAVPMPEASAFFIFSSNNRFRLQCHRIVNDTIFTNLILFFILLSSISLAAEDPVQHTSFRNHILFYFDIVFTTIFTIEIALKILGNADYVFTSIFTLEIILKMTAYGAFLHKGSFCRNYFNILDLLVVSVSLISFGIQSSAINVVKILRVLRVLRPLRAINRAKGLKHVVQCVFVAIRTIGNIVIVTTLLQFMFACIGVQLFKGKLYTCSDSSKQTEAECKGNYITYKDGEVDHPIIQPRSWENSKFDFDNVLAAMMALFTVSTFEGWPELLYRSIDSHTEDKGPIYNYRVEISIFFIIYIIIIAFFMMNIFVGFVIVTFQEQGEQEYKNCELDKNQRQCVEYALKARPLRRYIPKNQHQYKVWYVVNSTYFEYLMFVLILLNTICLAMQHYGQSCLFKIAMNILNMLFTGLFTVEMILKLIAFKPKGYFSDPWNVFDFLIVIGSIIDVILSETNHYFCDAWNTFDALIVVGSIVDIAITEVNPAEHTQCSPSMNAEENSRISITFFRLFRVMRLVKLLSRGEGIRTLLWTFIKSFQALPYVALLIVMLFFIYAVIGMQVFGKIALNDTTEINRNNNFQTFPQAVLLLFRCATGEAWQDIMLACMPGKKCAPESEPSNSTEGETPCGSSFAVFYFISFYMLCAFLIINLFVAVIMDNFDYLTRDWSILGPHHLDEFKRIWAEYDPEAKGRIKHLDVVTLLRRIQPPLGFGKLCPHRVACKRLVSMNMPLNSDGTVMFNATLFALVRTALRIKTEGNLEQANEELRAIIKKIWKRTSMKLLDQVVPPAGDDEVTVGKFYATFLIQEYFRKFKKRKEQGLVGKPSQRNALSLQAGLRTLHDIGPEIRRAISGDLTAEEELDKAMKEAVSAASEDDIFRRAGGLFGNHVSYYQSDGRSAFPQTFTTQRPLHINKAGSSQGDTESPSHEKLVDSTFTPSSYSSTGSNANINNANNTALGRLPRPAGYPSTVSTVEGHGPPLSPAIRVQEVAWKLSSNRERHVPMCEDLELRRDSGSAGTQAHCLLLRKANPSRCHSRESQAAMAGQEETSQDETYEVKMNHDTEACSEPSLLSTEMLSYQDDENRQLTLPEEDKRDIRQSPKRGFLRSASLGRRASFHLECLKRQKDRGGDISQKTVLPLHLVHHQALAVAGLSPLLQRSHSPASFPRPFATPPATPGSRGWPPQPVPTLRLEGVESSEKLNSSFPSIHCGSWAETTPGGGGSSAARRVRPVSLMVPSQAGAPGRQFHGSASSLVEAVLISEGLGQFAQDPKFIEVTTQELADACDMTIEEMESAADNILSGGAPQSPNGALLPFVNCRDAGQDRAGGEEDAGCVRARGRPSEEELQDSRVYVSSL
# Sequence of Free fatty acid receptor 1 (Mus musculus, UniProt Q76JU9) (Q76JU9 whole entry): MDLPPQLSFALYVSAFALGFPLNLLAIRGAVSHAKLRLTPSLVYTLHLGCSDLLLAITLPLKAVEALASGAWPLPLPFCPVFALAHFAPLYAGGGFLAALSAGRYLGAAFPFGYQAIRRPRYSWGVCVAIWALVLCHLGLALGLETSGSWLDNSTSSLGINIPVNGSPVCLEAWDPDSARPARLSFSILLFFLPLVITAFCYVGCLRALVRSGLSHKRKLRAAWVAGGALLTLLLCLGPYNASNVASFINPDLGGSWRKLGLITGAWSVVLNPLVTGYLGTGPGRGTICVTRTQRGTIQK
# Sequence of Voltage-gated inwardly rectifying potassium channel KCNH2 (Q12809 whole entry): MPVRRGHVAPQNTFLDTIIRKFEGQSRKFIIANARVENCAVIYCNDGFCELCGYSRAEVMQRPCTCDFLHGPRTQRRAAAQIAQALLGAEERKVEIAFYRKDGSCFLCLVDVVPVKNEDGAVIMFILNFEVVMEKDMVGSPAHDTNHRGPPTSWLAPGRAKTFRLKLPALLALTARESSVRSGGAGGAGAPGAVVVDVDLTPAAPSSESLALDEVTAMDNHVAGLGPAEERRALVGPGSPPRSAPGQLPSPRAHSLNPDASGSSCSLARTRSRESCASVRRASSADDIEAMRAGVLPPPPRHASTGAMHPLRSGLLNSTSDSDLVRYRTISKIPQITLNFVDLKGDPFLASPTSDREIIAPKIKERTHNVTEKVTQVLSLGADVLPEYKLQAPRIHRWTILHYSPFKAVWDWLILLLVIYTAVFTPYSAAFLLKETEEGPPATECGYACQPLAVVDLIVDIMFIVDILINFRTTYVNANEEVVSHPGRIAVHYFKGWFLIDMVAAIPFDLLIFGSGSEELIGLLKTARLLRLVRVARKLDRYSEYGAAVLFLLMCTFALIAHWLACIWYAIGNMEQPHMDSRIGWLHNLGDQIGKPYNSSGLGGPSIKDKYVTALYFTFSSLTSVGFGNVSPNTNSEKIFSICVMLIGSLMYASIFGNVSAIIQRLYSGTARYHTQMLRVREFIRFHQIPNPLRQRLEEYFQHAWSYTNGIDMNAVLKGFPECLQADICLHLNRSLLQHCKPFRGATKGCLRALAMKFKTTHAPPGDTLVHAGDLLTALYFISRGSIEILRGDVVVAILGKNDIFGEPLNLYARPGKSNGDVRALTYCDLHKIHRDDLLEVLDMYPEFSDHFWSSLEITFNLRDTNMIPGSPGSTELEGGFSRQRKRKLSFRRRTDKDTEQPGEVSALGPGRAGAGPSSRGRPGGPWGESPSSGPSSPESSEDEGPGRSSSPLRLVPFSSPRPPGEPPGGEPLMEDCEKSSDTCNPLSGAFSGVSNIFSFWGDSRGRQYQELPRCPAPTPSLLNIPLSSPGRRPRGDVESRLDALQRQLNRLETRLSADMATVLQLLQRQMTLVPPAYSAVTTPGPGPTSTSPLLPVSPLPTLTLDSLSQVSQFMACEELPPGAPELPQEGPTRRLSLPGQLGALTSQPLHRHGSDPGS
# Sequence of Cytochrome P450 2C9 (P11712 whole entry): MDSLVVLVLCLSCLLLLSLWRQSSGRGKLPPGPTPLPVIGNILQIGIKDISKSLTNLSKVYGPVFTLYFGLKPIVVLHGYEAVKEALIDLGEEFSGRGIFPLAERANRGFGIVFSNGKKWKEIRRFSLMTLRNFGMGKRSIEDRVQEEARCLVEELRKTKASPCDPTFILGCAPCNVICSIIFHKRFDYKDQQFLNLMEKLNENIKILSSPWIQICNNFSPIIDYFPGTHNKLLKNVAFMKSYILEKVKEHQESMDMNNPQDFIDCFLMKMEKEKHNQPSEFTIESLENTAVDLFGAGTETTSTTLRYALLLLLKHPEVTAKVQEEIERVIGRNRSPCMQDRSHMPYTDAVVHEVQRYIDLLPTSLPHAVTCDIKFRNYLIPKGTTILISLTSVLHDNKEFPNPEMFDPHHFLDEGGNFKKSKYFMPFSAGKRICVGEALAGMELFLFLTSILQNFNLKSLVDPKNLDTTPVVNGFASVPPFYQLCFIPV
Compound,EC50 [1],EC50 [2],IC50 [3],also measured
O=C(O)CCc1ccc(Oc2ccc(Cl)cc2Cl)cc1,1360 nM,–,–,–
O=C(O)CCc1ccc(Oc2ccc(C(F)(F)F)cc2Cl)cc1,686 nM,–,–,–
O=C(O)C(Cc1ccc(Oc2ccc(C(F)(F)F)cc2Cl)cc1)C(=O)O,970 nM,–,–,–
O=C1NC(=O)C(Cc2ccc(Oc3ccc(F)cc3)cc2)S1 (stereo unspecified),474 nM,–,–,–
CC#CC(CC(=O)O)c1ccc(OC2CCCc3nc(-c4ccc(C)cc4)sc32)cc1 (mixture of isomers),51 nM,100 nM,23 nM,–
CC#CC(CC(=O)O)c1ccc(Oc2ccc(C(F)(F)F)cc2OC(F)F)cc1F (racemic),113 nM,104 nM,49 nM,EC50 [4]: 306 nM; EC50 [5]: 349 nM; IC50 (Cytochrome P450 2C9): 28000 nM; IC50 (Cytochrome P450 2D6): > 50000 nM; IC50 (Cytochrome P450 3A4): > 50000 nM; IC50 [6]: 25000 nM; IC50 [7]: 25600 nM
CC(CC(=O)O)c1ccc(Oc2ccc(Cl)cc2Cl)cc1 (racemic),2480 nM,–,–,–
CC#CC(CC(=O)O)c1ccc(Oc2ccc(C(F)(F)F)cc2C)cc1 (racemic),94 nM,127 nM,40 nM,–
CC#CC(CC(=O)O)c1ccc(Oc2ccc(C(F)(F)F)cc2OC(F)F)cc1 (racemic),71 nM,77 nM,12 nM,EC50 [4]: 436 nM; EC50 [5]: 455 nM; clearance [8]: 0.49 mL/min/kg; Vd [9]: 0.31 L/kg; half-life [10]: 7.8 h; bioavailability [11]: 112%; Cmax [12]: 12 µM; Tmax [13]: 4 h; inhibition in vivo at 10 mg/kg (Mus musculus): 66%; IC50 (Cytochrome P450 2C9): > 50000 nM; IC50 (Cytochrome P450 2D6): > 50000 nM; IC50 (Cytochrome P450 3A4): > 50000 nM; IC50 [6]: > 60000 nM; IC50 [7]: > 30000 nM
CC#CC(CC(=O)O)c1ccc(Oc2ncc(C(F)(F)F)cc2Cl)cc1 (racemic),108 nM,95 nM,30 nM,EC50 [4]: 409 nM
CC#CC(CC(=O)O)c1ccc(Oc2ncc(Br)cn2)cc1 (racemic),1570 nM,1480 nM,433 nM,–
CC#CC(CC(=O)O)c1ccc(Oc2nccnc2C#N)cc1 (racemic),1580 nM,985 nM,2490 nM,–
CC#CC(CC(=O)O)c1ccc(OC2CCCC2)cc1 (racemic),114 nM,124 nM,312 nM,–
CC#C[C@]1(c2ccc(Oc3ccc(C(F)(F)F)cc3Cl)cc2)C[C@@H]1C(=O)O (racemic),2820 nM,871 nM,3440 nM,–
CC#C[C@]1(c2ccc(Oc3ccc(C(F)(F)F)cc3Cl)cc2)C[C@H]1C(=O)O (racemic),24500 nM,> 40000 nM,> 10000 nM,–

# The next lines start with results.
EC50 [1],EC50 [2],IC50 [3],Compound,also measured
31 nM,47 nM,42 nM,CC#CC(CC(=O)O)c1ccc(O[C@@H]2CCc3ccccc32)cc1 (mixture of isomers),–
42 nM,48 nM,23 nM,CC#CC(CC(=O)O)c1ccc(Oc2ccc(C#N)cc2Cl)cc1 (racemic),EC50 [4]: 519 nM; EC50 [5]: 597 nM
85 nM,88 nM,36 nM,CC#CC(CC(=O)O)c1ccc(Oc2ccc(C#N)cc2Br)cc1 (racemic),–
53 nM,93 nM,13 nM,CC#CC(CC(=O)O)c1ccc(Oc2ccc(C#N)c3ccccc23)cc1 (racemic),EC50 [4]: 172 nM; EC50 [5]: 247 nM
1400 nM,1250 nM,211 nM,CC#CC(CC(=O)O)c1ccc(Oc2ccc(C(F)(F)F)c3ccccc23)cc1 (racemic),–
394 nM,149 nM,342 nM,CC#CC(CC(=O)O)c1ccc(Oc2nccc3ccccc23)cc1 (racemic),–
954 nM,3710 nM,4400 nM,CC#CC(c1ccc(OCc2ccccc2)cc1)C1OC(=O)NC1=O (racemic),–
124 nM,266 nM,19 nM,CC#CC(c1ccc(Oc2ccc(C(F)(F)F)cc2OC(F)F)cc1)C1OC(=O)NC1=O (racemic),EC50 [4]: 224 nM; EC50 [5]: 249 nM
7580 nM,7060 nM,2410 nM,CC#C[C@H](c1ccc(Oc2ccc(C(F)(F)F)cc2OC(F)F)cc1)[C@H]1OC(=O)NC1=O (racemic),–
130 nM,136 nM,151 nM,CC#C[C@@H](c1ccc(Oc2ccc(C(F)(F)F)cc2OC(F)F)cc1)[C@H]1OC(=O)NC1=O (racemic),clearance [8]: 0.85 mL/min/kg; Vd [9]: 0.47 L/kg; half-life [10]: 7 h; bioavailability [11]: 93%; Cmax [12]: 5.5 µM; Tmax [13]: 4.7 h; IC50 (Cytochrome P450 3A4): > 50000 nM; IC50 [7]: 5100 nM
